For series [1], the system named is Candida albicans. Briefly: Antimicrobial activity against Candida albicans SC5314 infected in ICR mouse assessed as mean survival days at 0.32 mg/kg, iv qd for 5 days starting 2 hrs post infection (reference value: 9.0 +/- 0.67 days). Type of series: functional.
Series [2] deals with Candida albicans. Nature of the series: Antimicrobial activity against Candida albicans SC5314 infected in ICR mouse assessed as mean survival days at 1 mg/kg, iv qd for 5 days starting 2 hrs post infection (reference value: 9.0 +/- 0.67 days). Type of series: functional.
The test system of series [3] is Candida albicans. Briefly: Antimicrobial activity against Candida albicans SC5314 infected in ICR mouse assessed as mean survival days at 3.2 mg/kg, iv qd for 5 days starting 2 hrs post infection (reference value: 9.0 +/- 0.67 days). Type of series: functional.
Series [4] concerns Candida albicans. Briefly: Antimicrobial activity against Candida albicans SC5314 infected in ICR mouse assessed as mean survival days at 10 mg/kg, iv qd for 5 days starting 2 hrs post infection (reference value: 9.0 +/- 0.67 days). The format is functional.
The nature of series [5]: Cmax in Sprague-Dawley rat at 10 mg/kg, po. The conditions noted are these: in vivo. Details: dose 10 mg/kg, route oral. Type of series: ADME, organism-based. An outline of the steps:
(§1)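 Male Sprague−Dawley rats (200−250 g), seven per group, dosed orally at 10 mg/kg or intravenously at 3 or 5 mg/kg in 5% DMSO + 5% Tween 80 in 90% saline. Serial retrobulbar blood samples were quantified by LC-MS. Parameters were derived from mean plasma concentrations by noncompartmental analysis. For the disulfate salt, values are based on the active free base measured.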

Series [6] can be described thus: Tmax in Sprague-Dawley rat at 10 mg/kg, po. Type of series: ADME, organism-based. Details: dose 10 mg/kg, route oral. The conditions noted are these: in vivo. In outline:
as §1

The nature of series [7]: Half life in Sprague-Dawley rat at 10 mg/kg, po. Type of series: ADME, organism-based. Details: dose 10 mg/kg, route oral. The conditions noted are these: in vivo. An outline of the steps:
as §1

Series [8] in a line: AUC (0 to infinity) in Sprague-Dawley rat at 10 mg/kg, po. The format is ADME, organism-based. Details: time infinity, dose 10 mg/kg, route oral. The conditions noted are these: plasma. An outline of the steps: as §1
Series [9] in a line: Intrinsic clearance in Sprague-Dawley rat liver microsomes assessed per mg protein at 0.1 uM by LC/MS/MS analysis. Type of series: ADME. The conditions noted are these: read-out: […]. An outline of the steps:
(§2)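 Male Sprague−Dawley rat liver microsomes (0.33 mg/mL protein) in 0.1 M Tris-HCl pH 7.4 with 5 mM MgCl₂ and 1 mM NADPH. Compound at a final 0.1 μM (0.01% DMSO, 0.005% BSA), incubated at 37 °C. Samples taken at 0, 7, 17, 30 and 60 min were quenched in methanol, and parent compound was measured by LC/MS/MS. t1/2 and Clint were then calculated.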
(In general: Liver microsomes are a subcellular fraction often used to study metabolism.)

Series [10] is described as follows: Oral bioavailability in Sprague-Dawley rat at 10 mg/kg. Type of series: ADME, organism-based. The conditions noted are these: in vivo. In outline:
as §1

Series [11] in a line: Elimination half life in Sprague-Dawley rat liver microsomes at 0.1 uM by LC/MS/MS analysis. Type of series: ADME. The conditions noted are these: read-out: beta t1/2. An outline of the steps:
as §2

A further series deals with Hepatocyte. Briefly: Cytotoxicity against rat hepatocytes assessed as reduction in survival rate at 5 to 40 uM after 48 hrs by SRB assay. The format is cell-based. (In general: In SRB staining, fixed cells bind dye roughly in proportion to their protein.)
The nature of series [12]: Half life in Sprague-Dawley rat at 5 mg/kg, iv. The format is ADME, organism-based. Details: dose 5 mg/kg, route intravenous. The conditions noted are these: in vivo. An outline of the steps: as §1
The nature of series [13]: AUC (0 to infinity) in Sprague-Dawley rat at 5 mg/kg, iv. Details: dose 5 mg/kg, route intravenous, time infinity. Type of series: ADME, organism-based. The conditions noted are these: plasma. An outline of the steps:
as §1

The nature of series [14]: Clearance in Sprague-Dawley rat at 5 mg/kg, iv. The conditions noted are these: in vivo. Type of series: ADME, organism-based. Details: dose 5 mg/kg, route intravenous. In outline:
as §1

Series [15] concerns the target Voltage-gated inwardly rectifying potassium channel KCNH2 (Homo sapiens, UniProt Q12809). Briefly: Inhibition of human ERG expressed in CHO cells by whole-cell patch clamp assay. The format is cell-based. (The patch-clamp technique gives a direct electrical read-out from membranes.)
Series [16] concerns Candida albicans. Briefly: Antimicrobial activity against Candida albicans SC5314 after 24 hrs by serial dilution method. The format is functional. The conditions noted are these: SC5314, 24 h. An outline of the steps:
(§3)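 Broth serial dilution MIC in 96-well plates following NCCLS/CLSI methods. Compounds were dissolved in DMSO and serially diluted in growth medium, with incubation at 35 °C. […] C. parapsilosis 22019 served as the quality-control strain in each assay.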

For series [17], the system named is Candida albicans. Nature of the series: Antimicrobial activity against Candida albicans Y0109 after 24 hrs by serial dilution method. The format is functional. The conditions noted are these: Y0109, 24 h. An outline of the steps:
as §3

The subject of a further series is Candida parapsilosis. Briefly: Antimicrobial activity against Candida parapsilosis 22019 after 24 hrs by serial dilution method. Type of series: functional. The conditions noted are these: Lodderomyces parapsilosis, 22019, 24 h. In outline:
as §3

The next series relates to Cryptococcus neoformans. Briefly: Antimicrobial activity against Cryptococcus neoformans 32609 after 72 hrs by serial dilution method. The format is functional. The conditions noted are these: Cryptococcus neoformans, 32609, 72 h. In outline: as §3
The test system of a further series is Nakaseomyces glabratus. Nature of the series: Antimicrobial activity against Candida glabrata 537 after 24 hrs by serial dilution method. Type of series: functional. The conditions noted are these: Nakaseomyces glabratus, 537, 24 h. In outline: as §3
The next series has as its system Aspergillus fumigatus. Briefly: Antimicrobial activity against Aspergillus fumigatus 7544 after 48 hrs by serial dilution method. Type of series: functional. The conditions noted are these: Aspergillus fumigatus, 7544, 48 h. An outline of the steps:
as §3

The subject of series [18] is Candida albicans. Nature of the series: Antimicrobial activity against fluconazole-resistant Candida albicans 100 after 24 hrs by serial dilution method. The format is functional. The conditions noted are these: Candida albicans, 100, 24 h. In outline:
(§4)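 Broth serial-dilution MIC in 96-well plates following NCCLS guidance. Compounds were dissolved in DMSO and serially diluted in growth medium. Clinical isolates came from a hospital collection. […] C. parapsilosis ATCC 22019 served as the quality-control strain in each assay.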

In series [19] the test system is Candida albicans. Briefly: Antimicrobial activity against fluconazole-resistant Candida albicans 103 after 24 hrs by serial dilution method. Type of series: functional. The conditions noted are these: Candida albicans, 103, 24 h. In outline:
as §4

Series [20] relates to Candida albicans. Nature of the series: Antimicrobial activity against fluconazole-resistant Candida albicans J18 after 24 hrs by serial dilution method. Type of series: functional. The conditions noted are these: J18, 24 h. In outline:
as §4

Series [21] has as its system Candida albicans. Nature of the series: Antimicrobial activity against fluconazole-resistant Candida albicans J28 after 24 hrs by serial dilution method. The format is functional. The conditions noted are these: J28, 24 h. An outline of the steps: as §4
Series [22] relates to Candida albicans. Briefly: Antimicrobial activity against fluconazole-resistant Candida albicans J38 after 24 hrs by serial dilution method. The format is functional. The conditions noted are these: J38, 24 h. An outline of the steps:
as §4

Series [23] deals with Candida albicans. Nature of the series: Antimicrobial activity against Candida albicans SC5314 infected in ICR mouse assessed as mean survival days at 0.5 mg/kg, po qd for 5 days starting 2 hrs post infection (reference value: 9.0 +/- 0.67 days). Type of series: functional. An outline of the steps: (§5)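 Reference arm of the systemic C. albicans SC5314 model: female ICR mice (18−22 g, n = 10) were infected iv with 0.2 mL of 5 × 10⁶ CFU/mL. Fluconazole was given orally in distilled water, qd for 5 days from 2 h post-infection. Mean survival days were scored over 30 days.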

In series [24] the test system is Candida albicans. Nature of the series: Antimicrobial activity against Candida albicans SC5314 infected in ICR mouse assessed as mean survival days at 0.5 mg/kg, po qd for 5 days starting 2 hrs post infection (reference value: 5.2 +/- 2.35 days starting 2 hrs post infection). The format is functional. In outline: as §5
For series [25], the system named is Candida albicans. Nature of the series: Antimicrobial activity against fluconazole-resistant Candida albicans 103 infected in ICR mouse assessed as mean survival days at 0.5 mg/kg, po qd for 5 days starting 2 hrs post infection (reference value: 1.5 +/- 0.53 days). The format is functional.

Values after ≈ are worked out from the molar mass of the structure shown.

Sequence of Voltage-gated inwardly rectifying potassium channel KCNH2 (Q12809 whole entry): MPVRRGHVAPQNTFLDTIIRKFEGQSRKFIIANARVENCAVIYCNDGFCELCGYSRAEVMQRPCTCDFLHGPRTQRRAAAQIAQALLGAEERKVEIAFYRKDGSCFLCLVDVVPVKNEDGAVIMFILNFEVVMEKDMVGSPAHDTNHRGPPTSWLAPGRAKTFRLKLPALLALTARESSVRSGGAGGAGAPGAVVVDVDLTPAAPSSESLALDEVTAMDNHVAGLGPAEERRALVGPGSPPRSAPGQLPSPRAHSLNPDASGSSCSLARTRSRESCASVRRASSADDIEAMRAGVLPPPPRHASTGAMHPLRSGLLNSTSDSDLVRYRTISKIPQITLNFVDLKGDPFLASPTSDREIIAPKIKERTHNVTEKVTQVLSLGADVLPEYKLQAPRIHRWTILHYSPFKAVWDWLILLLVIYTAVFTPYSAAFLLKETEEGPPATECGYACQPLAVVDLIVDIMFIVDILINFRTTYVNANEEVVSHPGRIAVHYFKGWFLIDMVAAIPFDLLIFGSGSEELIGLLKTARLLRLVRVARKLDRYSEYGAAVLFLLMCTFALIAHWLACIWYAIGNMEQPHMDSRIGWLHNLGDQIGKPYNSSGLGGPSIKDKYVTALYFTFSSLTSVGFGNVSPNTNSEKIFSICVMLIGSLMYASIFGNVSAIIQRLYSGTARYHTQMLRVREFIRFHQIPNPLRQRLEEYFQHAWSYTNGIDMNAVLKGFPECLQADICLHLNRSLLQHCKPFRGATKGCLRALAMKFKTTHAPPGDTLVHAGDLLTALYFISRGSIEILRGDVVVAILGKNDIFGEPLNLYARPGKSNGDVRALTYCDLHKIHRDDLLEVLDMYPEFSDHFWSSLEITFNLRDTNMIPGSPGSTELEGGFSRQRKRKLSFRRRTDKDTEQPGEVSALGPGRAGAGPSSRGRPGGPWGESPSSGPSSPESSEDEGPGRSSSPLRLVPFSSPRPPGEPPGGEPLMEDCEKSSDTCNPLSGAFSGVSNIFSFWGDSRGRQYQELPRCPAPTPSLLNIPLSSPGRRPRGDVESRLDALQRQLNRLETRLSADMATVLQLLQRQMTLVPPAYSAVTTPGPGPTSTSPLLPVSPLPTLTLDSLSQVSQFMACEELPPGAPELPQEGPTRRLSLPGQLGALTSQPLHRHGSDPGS

A word on the Cmax: it is the highest concentration seen after dosing. By Tmax is commonly meant the time from dosing to the highest level. As usually defined, the AUC(0-inf) is total exposure, with the tail of the curve extrapolated. As usually defined, the bioavailability is dose-corrected exposure relative to a reference, in per cent. As a reminder, the clearance is a measure of how efficiently the substance is removed, as volume per time. A high value points to a high capacity for elimination. On to `C[C@@H](N1CCc2nc(-c3cncnc3)sc2C1)[C@](O)(Cn1cncn1)c1ccc(F)cc1F.O.O=S(=O)(O)O`, for which the Survival with Candida albicans [1] came to 8.8 days; with Candida albicans [2] it was 7.8 days; with Candida albicans [3], 9.8 days; in the series on Candida albicans [4] it was 11.1 days. The same molecule came in with a Cmax in [5] of 164 ng/mL. The Tmax in [6] was 15 min. Besides, the values for the half-life in series [7] and in [12] were 27.6 min and 25.2 min, respectively. The AUC(0-inf) in series [8] was found to be 141 ng·h/mL; in [13], 1190 ng·h/mL. In addition, in series [9], the microsomal CLint at 0.1 µM was found to be 65 µL/min/mg. Besides, the bioavailability in series [10] stood at 5.8%. Moreover, in series [11], the half-life at 0.1 µM turned out to be 32.4 min. For the same molecule, in the series on Hepatocyte, the Activity result is reported as “Non-toxic”. Moreover, the clearance in series [14] was 72.5 mL/min/kg.

One may read the IC50 as the concentration that inhibits the measured activity by half. Low readings indicate greater potency in that assay, high ones weaker potency in that assay. In the case of `CCC(C)n1ncn(-c2ccc(N3CCN(c4ccc(OCC5COC(Cn6cncn6)(c6ccc(Cl)cc6Cl)O5)cc4)CC3)cc2)c1=O` (racemic) [ITRACONAZOLE], the IC50 in [15] was greater than 40 µM.

As a reminder, the MIC is the lowest concentration that inhibits growth of the organism. As for `OC(Cn1cncn1)(Cn1cncn1)c1ccc(F)cc1F` [FLUCONAZOLE], the minimal inhibitory concentration (MIC) in the series with Candida albicans [16] is 0.5 µg/mL (≈ 1.63 µM); against Candida albicans [17], 0.5 µg/mL (≈ 1.63 µM); with Candida parapsilosis it was 1 µg/mL (≈ 3.27 µM); against Cryptococcus neoformans, 0.5 µg/mL (≈ 1.63 µM); in the series on Nakaseomyces glabratus, 0.25 µg/mL (≈ 0.816 µM); against Aspergillus fumigatus, greater than 64 µg/mL. The MIC against Candida albicans [18] was 512 µg/mL (≈ 1670 µM); in the series with Candida albicans [19], greater than 1020 µg/mL; with Candida albicans [20], greater than 1020 µg/mL; in the series on Candida albicans [21], greater than 4 µg/mL; against Candida albicans [22], greater than 4 µg/mL. Moreover, the values for the Survival with Candida albicans [23], in the series with Candida albicans [24] and in the series on Candida albicans [25] were 13.1 days, 11.7 days and 2.3 days, respectively.
